# Assay outcomes: PubChem BioAssay, Johns Hopkins Ion Channel Center
# TRPC6 act = activators of mouse TRPC6 channel. HEK293-TRPC6 membrane potential dye fluorescence; stronger effect = higher value. B-score at 10 µM. 310,000 compounds, 0.13% hits. AID 2550;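 active = B-score of the integrated fluorescence ratio above library mean plus 3 SD, and starting fluorescence ratio within library mean plus 5 SD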;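 also: higher score means more depolarization so channel activation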
# TRPC4 act = activators of mouse TRPC4 channel. Q9QUQ5. HEK293 TRPC4beta/mu-opioid, Fluo4 calcium fluorescence; stronger effect = higher value. B-score at 10 µM. 310,000 compounds, 0.49% hits;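 active = B-score above 5 SD of library B-scores, and initial fluorescence ratio not above library mean plus 5 SD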;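 also: positive B-score marks a calcium rise read as TRPC4 activation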
# Target sequence (Q9QUQ5 whole entry, looked up): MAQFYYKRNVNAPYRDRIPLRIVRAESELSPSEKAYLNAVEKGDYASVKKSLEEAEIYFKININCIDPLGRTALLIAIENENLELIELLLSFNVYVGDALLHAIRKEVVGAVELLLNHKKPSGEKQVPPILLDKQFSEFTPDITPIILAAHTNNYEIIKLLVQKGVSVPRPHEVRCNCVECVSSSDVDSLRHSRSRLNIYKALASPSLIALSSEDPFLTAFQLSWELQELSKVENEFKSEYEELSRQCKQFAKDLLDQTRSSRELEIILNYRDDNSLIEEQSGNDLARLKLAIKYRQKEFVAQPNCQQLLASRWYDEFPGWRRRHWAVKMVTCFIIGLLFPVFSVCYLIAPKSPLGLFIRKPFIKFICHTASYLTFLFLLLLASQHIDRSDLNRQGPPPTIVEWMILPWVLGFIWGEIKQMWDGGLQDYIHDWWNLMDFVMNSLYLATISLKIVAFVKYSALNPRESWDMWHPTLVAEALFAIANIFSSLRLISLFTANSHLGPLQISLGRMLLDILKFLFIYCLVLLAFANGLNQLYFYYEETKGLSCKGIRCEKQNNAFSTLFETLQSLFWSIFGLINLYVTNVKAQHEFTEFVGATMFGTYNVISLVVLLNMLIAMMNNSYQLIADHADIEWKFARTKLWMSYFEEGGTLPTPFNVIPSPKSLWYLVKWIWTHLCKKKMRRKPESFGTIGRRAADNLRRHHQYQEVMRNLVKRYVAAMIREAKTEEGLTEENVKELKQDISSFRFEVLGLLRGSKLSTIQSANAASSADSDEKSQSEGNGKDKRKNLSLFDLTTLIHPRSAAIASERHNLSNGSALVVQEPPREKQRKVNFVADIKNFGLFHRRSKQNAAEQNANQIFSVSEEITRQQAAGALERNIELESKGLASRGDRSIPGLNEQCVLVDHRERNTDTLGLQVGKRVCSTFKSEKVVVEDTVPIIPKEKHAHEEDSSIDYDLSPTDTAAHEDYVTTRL
#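 Assay system: HEK293 cells stably co-expressing mouse TRPC4beta and mu-opioid receptor / Timing: Fluo4 dye loading 45 min at room temperature, 110 s recording / Signal: Fluo4 calcium-sensitive dye fluorescence, kinetic, 1 Hz baseline / Read-out: integrated baseline-normalised fluorescence ratio, converted to per-well B score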
# TRPC6 inh = mouse TRPC6 channel inhibition; HEK293-TRPC6, membrane potential dye, ACh-evoked depolarization; stronger effect = lower value; B-score at 10 µM; 310,000 compounds, 1.1% hits; AID 2553;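 active = B-score under library mean minus 3 SD, initial fluorescence not abnormally high, positive integrated signal ratio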;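 also: B-score derived from integrated fluorescence ratio over the kinetic read; more negative B-score means stronger inhibition of depolarization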
# TRPC4 inh = blocks the mouse TRPC4 cation channel; AID 2247; HEK293 TRPC4beta/mu-opioid, DAMGO-evoked Fluo4 calcium flux; stronger effect = lower value; B-score at 10 µM; 300,000 compounds, 0.39% hits;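 active = B-score over 3 SD under the library average, no early fluorescence shift, positive overall ratio signal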
#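 test system = HEK293 cells with stable TRPC4beta plus mu-opioid receptor expression | detection = Fluo4 Ca2+ flux fluorescence | read-out = integrated fluorescence ratio relative to baseline, converted to per-well B score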
# TRPC4 PAM = TRPC4 (mouse) allosteric potentiation | Q9QUQ5 | HEK293 TRPC4beta/mu-opioid, DAMGO EC20, Fluo-4 Ca2+ flux; stronger effect = higher value | 310,000 compounds, 0.42% hits | B-score at 10 µM;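 active = B-score of calcium response area above 5 SD of library B-scores, with initial fluorescence ratio within 5 SD of library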;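 also: B-score of integrated fluorescence ratio over time as area under calcium response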
# TRPC4 sel inh 2 = mouse TRPC4 off-target activity of TRPC6 inhibitors, second screen. shares compounds with TRPC6 inh. HEK293 TRPC4/MOR, membrane potential dye fluorescence; channel activated by saturating DAMGO dose. inhibition, % at 10 µM. 920 compounds, 42% hits. AID 2776;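 active = compounds whose fluorescence signal differed from control wells by over 3 SD, either direction, in both duplicate plates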
# TRPC4 spec = mouse TRPC4 off-target activity of TRPC6 inhibitors; shares compounds with TRPC6 inh; HEK293 TRPC4/mu-opioid, membrane potential fluorescence; activity change, negative = inhibition, % at 10 µM; 920 compounds, 61% hits; AID 2777;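 active = rise or fall in signal beyond 3 SD of buffer-only wells in both replicate plates, either sign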;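 also: integrated kinetic ratio of fluorescence range over baseline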
# HEK293 MPD ctr 2-1 = second check of TRPC6 inhibitor effects in parental HEK293 cells | signal change vs control, % at 10 µM | shares compounds with TRPC6 inh | 920 compounds, 31% hits | parental HEK293 membrane potential dye fluorescence; maximal acetylcholine challenge after compound addition;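 active = membrane potential signal moving either way by over 3 SD of the maximum-effect control, in both duplicate plates, meaning non-specific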
# HEK293 MPD ctr-1 = checks TRPC6 inhibitor effects in parental HEK293 cells. shares compounds with TRPC6 inh. AID 2780. 920 compounds, 60% hits. parental HEK293 membrane potential dye fluorescence. membrane potential signal change, % at 10 µM;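 active = membrane potential signal shifting up or down by more than 3 SD of buffer-only wells, on both duplicate plates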
# HEK293 MPD ctr-2 = counter-screen for TRPC6 modulators: effect in parental HEK293 cells; membrane potential dye fluorescence; 2,400 compounds, 51% hits; membrane potential signal change, % at 10 µM; AID 488924; shares compounds with TRPC6 inh;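 active = membrane potential signal moves up or down beyond 5 SD from buffer-only wells, on both duplicate plates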
# HEK293 MPD ctr 2-2 = second counter-screen for TRPC6 modulators: effect in parental HEK293 cells | shares compounds with TRPC6 inh | membrane potential dye fluorescence; after compound, maximal acetylcholine stimulation | AID 488926 | 2,400 compounds, 14% hits | inhibition, % at 10 µM;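 active = membrane potential signal drops by more than 5 SD from the mean control signal, in both duplicate plates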;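 also: plate controls were acetylcholine ECmax control wells for no effect and buffer only wells for full effect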
# TRPC4/MOR mod = selectivity of TRPC6 modulators against mouse TRPC4; percent change from control (negative = decrease, positive = increase), % at 10 µM; shares compounds with TRPC6 inh; HEK293 TRPC4/mu-opioid, membrane potential fluorescence; 2,400 compounds, 69% hits; AID 488927;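 active = membrane potential signal moved up or down beyond 5 SD of buffer control wells, in both duplicate plates, actives on both sides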;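 also: plate controls were assay buffer wells for no effect and DAMGO maximal-effect wells for full effect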
# TRPC4 ctr inh 2 = second selectivity test of TRPC6 modulators against mouse TRPC4 | shares compounds with TRPC6 inh | HEK293 TRPC4/mu-opioid, membrane potential dye fluorescence; stimulated with maximal-effect DAMGO | inhibition, % at 10 µM | 2,400 compounds, 55% hits | AID 488928;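 active = drop in membrane potential signal beyond 5 SD of the control wells in both duplicate plates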;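 also: TRPC4 counter screen for TRPC6 hits run under conditions tuned for TRPC6 not TRPC4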
# TRPC6 block conf = confirmation of mouse TRPC6 inhibitors | HEK293-TRPC6, membrane potential dye, ACh-evoked depolarization | inhibition, % at 10 µM | 3,300 compounds, 43% hits | shares compounds with TRPC6 inh;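 active = fluorescence ratio falls more than 5 SD below the full-stimulation control mean, in both duplicate runs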;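 also: integrated fluorescence ratio of peak minus minimum over baseline after agonist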
# TRPC6 act confirm = mouse TRPC6 activator confirmation | 2,800 compounds, 11% hits | HEK293-TRPC6 membrane potential dye fluorescence, FDSS | shares compounds with TRPC6 inh | activation, % at 10 µM;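 active = ratio signal rise beyond 5 SD above unstimulated control wells' mean, seen in both duplicate runs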;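 also: plate controls were buffer EC0 wells for no effect and acetylcholine ECmax response for full effect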
# An asterisk follows results filed as active; i = inactive; . = no result given. In the library only some 2.3% were active in any assay of this set; here they are far more common.
SMILES,TRPC6 act,TRPC4 act,TRPC6 inh,TRPC4 inh,TRPC4 PAM,HEK293 MPD ctr-2,HEK293 MPD ctr 2-2,TRPC4/MOR mod,TRPC4 ctr inh 2,TRPC6 block conf,TRPC6 act confirm,others
Cc1cccc(-n2ncc3c(N4CCC5(CC4)OCCO5)ncnc32)c1,i,i,i,i,i,.,.,.,.,.,.,
CCN(CC(=O)NCc1ccc(Cl)cc1)C(=O)CSCC(=O)Nc1ccc(OC)cc1,i,i,i,i,i,.,.,.,.,.,.,
CCN(C(=O)c1cc2c(=O)[nH]c3ccc(C)cc3c2s1)c1ccc(OC)cc1,i,i,i,i,i,.,.,.,.,.,.,
COc1ccccc1Nc1nc(NCCCN(C)C)nc(N)c1[N+](=O)[O-],i,i,-6.41*,i,i,i,i,i,49.0%*,42.0%*,i,
O=C(NCCCN1CCCC1)c1ccc2c(c1)N(Cc1ccccc1)CCS2,i,i,-5.87*,i,i,i,i,-8.5%*,80.0%*,61.5%*,i,
Cc1ccc(N=C2C(=O)Nc3ccccc32)cc1,i,i,i,i,i,.,.,.,.,.,.,
Cc1cccc(C)c1OCCNC(=O)c1ccc2ccccc2n1,12.5*,i,-13.4*,i,i,149.5%*,i,i,44.0%*,91.0%*,77.5%*,
Nc1ccc(C(=O)OCc2nc3ccccc3s2)cc1,i,i,-7.85*,i,i,.,.,.,.,i,i,TRPC4 sel inh 2=i;TRPC4 spec=i;HEK293 MPD ctr 2-1=i;HEK293 MPD ctr-1=i
CN(C)CCCN(C(=O)COc1ccccc1)c1nc2c(F)cccc2s1,i,i,-5*,i,i,i,i,-16.0%*,84.5%*,37.5%*,i,
COc1nc(-c2cccc([N+](=O)[O-])c2)nc2ccccc12,i,i,i,i,i,.,.,.,.,.,.,
CCCc1ccc(/C=C2\C(=O)c3ccccc3C(O)=C2C(=O)OCC)cc1,i,i,i,i,i,.,.,.,.,.,.,
Fc1ccc(Nc2ncnc3sc4c(c23)CCC4)cc1F,i,i,i,i,i,.,.,.,.,.,.,
O=C(Cc1ccccc1)NNc1c2ccccc2nc2ccccc12,i,i,i,i,i,.,.,.,.,.,.,
O=C1CN(C(=O)/C=C/c2cccc(Cl)c2)c2ccccc2N1,i,i,-6.74*,i,i,.,.,.,.,i,i,TRPC4 sel inh 2=i;TRPC4 spec=i;HEK293 MPD ctr 2-1=i;HEK293 MPD ctr-1=i
Cc1cc(=O)c2cccc(Br)c2[nH]1,i,i,i,i,i,.,.,.,.,.,.,
COc1ccc(/C=C/c2cc(C(F)(F)F)[nH]c(=O)n2)cc1OC,i,i,-5.91*,i,i,-180.0%*,i,-34.5%*,i,i,i,
CNc1nc(NCc2ccccc2)c2ccccc2n1,i,i,-5.27*,-6*,i,-110.5%*,i,-26.0%*,78.5%*,53.5%*,i,
Nc1nc(SCC(=O)N2CCCc3ccccc32)[nH]c(=O)c1-c1ccccc1,i,i,-6.49*,i,i,180.5%*,i,34.5%*,i,i,.,
CCc1nnc(NS(=O)(=O)c2ccc(NC(=O)c3cc(Cl)ccc3OC)cc2)s1,i,i,i,i,i,.,.,.,.,.,.,
O=C1/C(=C/c2ccccc2)SC(=S)N1N1C(=O)C2CC2C1=O (stereo not drawn),i,i,-8.75*,i,i,.,.,.,.,i,i,TRPC4 sel inh 2=i;TRPC4 spec=i;HEK293 MPD ctr 2-1=i;HEK293 MPD ctr-1=i
CCOc1ccccc1C(=O)N1CCN(c2cccc(Cl)c2)CC1,i,i,i,i,i,.,.,.,.,.,.,
O=C(CN(CC1CCCO1)C(=O)CNS(=O)(=O)c1ccc(Cl)cc1)NCc1ccc(F)cc1 (stereo not drawn),i,i,i,i,i,.,.,.,.,.,.,
O=C(CN1CCN(Cc2ccccc2)CC1)Nc1cccc(S(=O)(=O)N2CCCCCC2)c1,i,i,i,i,i,.,.,.,.,.,.,
Cc1ccc(S(=O)(=O)/N=C2/NC(=O)/C(=C/c3cc([N+](=O)[O-])ccc3O)S2)cc1,62.1*,i,i,i,i,390.0%*,i,66.5%*,i,i,280.0%*,
c1ccc(C[n+]2cccc3c4ccccc4ccc32)cc1,i,i,-9.66*,i,i,-274.5%*,71.0%*,-46.0%*,64.5%*,68.5%*,i,
Cc1cc(C)c2nc3nc(C)c(C)cc3c(N)c2c1,i,i,-5.8*,i,i,i,i,-25.0%*,34.5%*,59.0%*,i,
O=C(CCCc1c[nH]c2ccccc12)N[C@@H](Cc1c[nH]c2ccccc12)C(=O)O,i,i,i,i,i,.,.,.,.,.,.,
COc1ccc(-c2nc(-c3cccs3)c(-c3cccs3)[nH]2)cc1OC,i,i,-5.52*,i,i,i,i,i,i,i,i,
c1ccc(-c2csc3ncnc(NCCN4CCOCC4)c23)cc1,i,i,i,i,i,.,.,.,.,.,.,
